For test [1], the system named is ACHN. Briefly: Cytotoxicity against human ACHN cells assessed as cell death after 20 to 24 hrs by XTT assay. The class given is functional, cell-based.
For test [2], the system named is ACHN. Description: Cytotoxicity against human ACHN cells assessed as cell death after 20 to 24 hrs by XTT assay in presence of 40 ng/ml TRAIL. The test is classed as functional, cell-based.
The test system of test [3] is ACHN. Briefly: Ratio of EC50 for human ACHN cells to EC50 for human ACHN cells in presence of 40 ng/ml TRAIL. The test is classed as functional. In short, it runs like this:
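Synergy taken as the ratio of the two EC50 values read from ACHN cell death curves, one run without TRAIL and one with 40 ng/mL TRAIL. Treatment lasted 20–24 h.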

In the case of `CC(C)=CC[C@]12O[C@H]1C(=O)c1ccccc1C2=O`, the values for the EC50 with ACHN [1] and in the test with ACHN [2] were 39.7 µM and 16.7 µM, respectively. Further, in the test with ACHN [3], the “Ratio EC50” value worked out at 2.4.

Turning to `CC(C)=CC[C@]12O[C@H]1C(=O)c1cccc(O)c1C2=O`, the figures for the EC50 in the test on ACHN [1] and in the test on ACHN [2] were 6.4 µM and 4.7 µM, respectively. The “Ratio EC50” value with ACHN [3] was found to be 1.4.

With `C[C@@H]1CC(=O)c2c(O)cccc2[C@@H]1O`, the EC50 with ACHN [1] and in the test on ACHN [2] was above 60 µM in each case.

Regarding `CC1=CC(=O)c2c(ccc(C(C)c3ccc4c(c3O)C(=O)C=C(C)C4=O)c2O)C1=O`, the EC50 with ACHN [1] and in the test with ACHN [2] was above 30 µM throughout.

As for `CC1=CC(=O)c2c(ccc(-c3ccc4c(c3O)C(=O)C=C(C)C4=O)c2O)C1=O` [ELLIPTINONE], the EC50 in the test on ACHN [1] is 13.2 µM; with ACHN [2], 3.8 µM. The “Ratio EC50” value in the test with ACHN [3] was 3.5.

For the molecule `CC1=CC(=O)c2c(O)ccc(-c3ccc(O)c4c3C(=O)C(C)=CC4=O)c2C1=O` [MARITINONE], the results for the EC50 in the test on ACHN [1] and in the test with ACHN [2] were 5.8 µM and 1.5 µM, respectively. Further, the “Ratio EC50” value in the test on ACHN [3] is given as 3.8.

With `CC1=CC(=O)c2c(O)cccc2C1=O` [PLUMBAGIN], the EC50 was found to be 7.3 µM in the test on ACHN [1] and 3.7 µM in the test with ACHN [2]. For the same molecule, in the test with ACHN [3], the “Ratio EC50” value was 2.

Consider `Cc1ccc2c(c1)C(=O)c1ccccc1C2=O` [TECTOQUINONE], for which the EC50 in the test on ACHN [1] and in the test on ACHN [2] was above 50 µM each time.

Values taken from ChEMBL document CHEMBL2021849, “Synergistic TRAIL sensitizers from Barleria alluaudii and Diospyros maritima” (J Nat Prod, 2012).
